According to publication PMC6205205 (Medicinal chemistry (Shariqah (United Arab Emirates)), 2018):
Entries after “also recorded” stand apart in the source; their conditions may differ.

Tests used:
[1] = target: T1, IDH1(R132H) (Homo sapiens, UniProt O75874, R132H); test: IDH1; assay type: biochemical; conditions: for Inhibitory activity against IDH1(R132H), in words: compound screening at 50 μM
[2] = system: BT142 glioma cells with R132H IDH1 mutation; test: Inhibition of proliferation of glioma stem-like cells; assay type: cell-based, human; conditions: 5 μM, 14 days treatment
How it was run: (§1)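 Patient-derived glioma cells grown as neurospheres in serum-free medium at 37 °C, 5% CO₂, 100% humidity. Cells seeded at 2000/well and exposed to increasing concentrations of test compound for 14 days. Viability read by Cell Counting Kit-8 following the kit protocol.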

[3] = system: BXD-3752 glioma cells without IDH1 mutation; test: as above; assay type: cell-based, human; conditions: 5 μM, 14 days treatment, no IDH1 mutation
How it was run: as §1

[4] = target: WT IDH1 (Homo sapiens, UniProt O75874); test: Enzyme inhibition of wild-type IDH1; assay type: biochemical
Chain of WT IDH1 (O75874 whole entry): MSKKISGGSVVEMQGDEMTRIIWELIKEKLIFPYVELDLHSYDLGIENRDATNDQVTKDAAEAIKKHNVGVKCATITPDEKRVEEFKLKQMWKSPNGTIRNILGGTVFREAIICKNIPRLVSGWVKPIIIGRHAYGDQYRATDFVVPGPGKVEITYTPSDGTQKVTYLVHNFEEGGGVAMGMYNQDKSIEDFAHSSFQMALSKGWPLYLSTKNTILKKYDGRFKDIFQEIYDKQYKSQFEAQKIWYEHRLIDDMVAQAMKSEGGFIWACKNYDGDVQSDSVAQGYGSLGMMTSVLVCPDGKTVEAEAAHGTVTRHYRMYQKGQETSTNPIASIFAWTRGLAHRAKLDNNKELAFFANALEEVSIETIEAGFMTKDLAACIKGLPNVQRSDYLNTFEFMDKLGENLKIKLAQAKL

[5] = target: R132C IDH1 (Homo sapiens, UniProt O75874, R132C); test: Enzyme inhibition of R132C mutant IDH1; assay type: biochemical
Chain of R132C IDH1 (O75874 whole entry R132C): as the sequence (O75874 whole entry) above, with R132C counted along it

[6] = target: T1, IDH1(R132H); test: Steady-state kinetic study, mode of inhibition; assay type: biochemical
How it was run: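 IDH1(R132H) was expressed in E. coli and purified. Initial velocities were taken as the linear rate of NADPH consumption, followed by UV absorbance at 340 nm. Test compound, α-KG and NADPH levels were each varied. Data were fitted to competitive, noncompetitive and uncompetitive models, and the best model was chosen by highest R² and lowest AICc.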

T1 sequence (O75874 whole entry R132H): as the sequence (O75874 whole entry) above, with R132H counted along it

Work on `O=P(O)(O)CCc1cc(NS(=O)(=O)c2ccc(Br)cc2)c2ccccc2c1O` [Compound 6, (2-(4-((4-bromophenyl)sulfonamido)-1-hydroxynaphthalen-2-yl)ethyl)phosphonic acid] yielded a Ki [1] of 2.4 µM.

`Cc1ccc(-c2cc(NS(=O)(=O)c3ccc(C)cc3)c3ccccc3c2O)cc1` [Compound 3, N-(4-hydroxy-3-(p-tolyl)naphthalen-1-yl)-4-methylbenzenesulfonamide] was tested, and the “Inhibitory activity against IDH1(R132H), in words” value (from here on “Inhibitory activity … in words”) [1] was “inactive”, the “Activity against proliferation of BT142 glioma cells” value (“Activity … of BT142 glioma cells” for short) [2] was “did not exhibit activity” and the “Activity against proliferation of BXD-3752 glioma cells” value (“Activity … of BXD-3752 glioma cells” for short) [3] was “did not exhibit activity”.

With `O=S(=O)(Nc1cc(Br)c(O)c2ccccc12)c1ccc(F)cc1` [Compound 8, N-(3-bromo-4-hydroxynaphthalen-1-yl)-4-fluorobenzenesulfonamide] the Ki [1] was roughly 25 µM.

In the case of `O=S(=O)(Nc1ccc(F)c(Cl)c1)c1ccc(Br)cc1` [Compound 20, 4-bromo-N-(3-chloro-4-fluorophenyl)benzenesulfonamide], the Ki [1] is reported as 16.1 µM.

With `O=S(=O)(Nc1ccc(O)cc1)c1ccc(Br)cc1` [Compound 17, 4-bromo-N-(4-hydroxyphenyl)benzenesulfonamide] the Ki [1] was 7.3 µM.

With `O=S(=O)(Nc1cc(Br)c(O)c2ccccc12)c1ccc(Br)cc1` [Compound 2, 4-bromo-N-(3-bromo-4-hydroxynaphthalen-1-yl)benzenesulfonamide] the Ki [1] was 4.1 µM, the “Fold increased inhibitory activity relative to compound 1” value ([1]; IDH1(R132H), vs compound 1) was ~ 2 fold and the Ki [4] was greater than 50 µM. The Ki [5] was greater than 50 µM.

With `O=S(=O)(Nc1ccccc1)c1ccc(Br)cc1` [Compound 19, 4-bromo-N-phenylbenzenesulfonamide] the “Inhibitory activity … in words” value [1] was “inactive”.

In the case of `COc1ccc(S(=O)(=O)Nc2cc(CCC(=O)O)c(O)c3ccccc23)cc1` [Compound 7, 3-(1-hydroxy-4-((4-methoxyphenyl)sulfonamido)naphthalen-2-yl)propanoic acid], the Ki [1] is reported as 10.2 µM.

For `O=S(=O)(Nc1cccc(Br)c1)c1ccc(Br)cc1` [Compound 18, 4-bromo-N-(3-bromophenyl)benzenesulfonamide], the Ki [1] was 9 µM.

With `O=S(=O)(Nc1cc(-c2ccc3ccccc3c2)c(O)c2ccccc12)c1ccc(Br)cc1` [Compound 4, 4-bromo-N-(1-hydroxy-[2,2’-binaphthalen]-4-yl)benzenesulfonamide] the “Inhibitory activity … in words” value [1] was “inactive”.

With `Cc1ccc(S(=O)(=O)Nc2ccc(O)c3ccccc23)cc1` [Compound 12, N-(4-hydroxynaphthalen-1-yl)-4-methylbenzenesulfonamide] the Ki [1] was 6.8 µM and the “Fold less active than compound 9” value ([1]; IDH1(R132H), vs compound 9) was ~ 6 fold.

With `Cc1ccc(S(=O)(=O)Nc2cc(Br)c(O)c3ccccc23)cc1` [Compound 9, N-(3-bromo-4-hydroxynaphthalen-1-yl)-4-methylbenzenesulfonamide] the Ki [1] was 1.2 µM, the “Fold more active than compound 2” value ([1]; IDH1(R132H), vs compound 2) was ~ 4 × and the Ki [4] was greater than 50 µM. For the same compound, the “Activity … of BT142 glioma cells” value [2] was “strongly inhibited the growth; also recorded: strong activity”, the “Mode of inhibition against the cofactor NADPH” value ([6]; variable NADPH, Michaelis-Menten plot) was “noncompetitive mode of action; also recorded: non-competitive inhibitor” and the “Mode of inhibition against the substrate α-KG” value ([6]; variable α-KG, Lineweaver-Burk plot) was “competitive inhibitor”. For the same compound, the “Activity … of BXD-3752 glioma cells” value [3] was “did not show activity; also recorded: did not significantly affect growth” and the Ki [5] was greater than 50 µM.

For `O=S(=O)(Nc1cc(Br)c(O)c2ccccc12)c1ccc2ccccc2c1` [Compound 11, N-(3-bromo-4-hydroxynaphthalen-1-yl)naphthalene-2-sulfonamide], the Ki [1] was 0.8 µM, the Ki [4] was greater than 50 µM and the Ki [5] was greater than 50 µM.

`O=S(=O)(Nc1cc(Br)c(O)c2ccccc12)c1ccc(-c2ccccc2)cc1` [Compound 10, N-(3-bromo-4-hydroxynaphthalen-1-yl)-[1,1’-biphenyl]-4-sulfonamide] was tested, and the Ki [1] was 0.6 µM, the Ki [4] was greater than 50 µM and the “Activity … of BT142 glioma cells” value [2] was “strongly inhibited the growth; also recorded: strong activity”. For the same compound, the “Activity … of BXD-3752 glioma cells” value [3] was “did not show activity; also recorded: did not significantly affect growth” and the Ki [5] was 36 µM.

With `O=C(O)CCc1cc(NS(=O)(=O)c2ccc(Br)cc2)c2ccccc2c1O` [Compound 5, 3-(4-((4-bromophenyl)sulfonamido)-1-hydroxynaphthalen-2-yl)propanoic acid] the Ki [1] was 17.5 µM.

In the case of `O=S(=O)(Nc1cc(Oc2ccccc2)c(O)c2ccccc12)c1ccc(Br)cc1` [Compound 1, 4-bromo-N-(4-hydroxy-3-phenoxynaphthalen-1-yl)benzenesulfonamide], the Ki [1] is reported as 8.2 µM.

`O=S(=O)(Nc1ccc(O)c2ccccc12)c1ccccc1` [Compound 13, N-(4-hydroxynaphthalen-1-yl)benzenesulfonamide] was tested, and the Ki [1] was 11.1 µM.

For `O=S(=O)(Nc1ccc(O)c(Oc2ccccc2)c1)c1ccc(Br)cc1` [Compound 14, 4-bromo-N-(4-hydroxy-3-phenoxyphenyl)benzenesulfonamide], the “Inhibitory activity … in words” value [1] was “Devoid of activity”.
